Measurements published in ChEMBL document CHEMBL1921722, “In vitro and in vivo evaluation of select kahalalide F analogs with antitumor and antifungal activities” (Bioorg Med Chem, 2011).
Converted amounts (≈) assume the structure as drawn.

How the values were obtained:
[1] = test system: HT-29; experiment: Cytotoxicity against human HT-29 cells assessed as cell growth at 800 nM by sulforhodamine B assay relative to control; format: functional; details: read-out: Activity
[2] = test system: OVCAR-5; experiment: Cytotoxicity against human OVCAR5 cells assessed as cell growth at 8 uM by sulforhodamine B assay relative to control; format: functional; details: read-out: Activity
[3] = test system: OVCAR-3; experiment: Cytotoxicity against human OVCAR3 cells assessed as cell growth at 80 uM by sulforhodamine B assay relative to control; format: functional; details: read-out: Activity
[4] = test system: SN12C; experiment: Cytotoxicity against human SN12C cells assessed as cell growth at 800 nM by sulforhodamine B assay relative to control; format: functional; details: read-out: Activity
[5] = test system: HCT-116; experiment: Cytotoxicity against human HCT116 cells assessed as cell growth at 8 uM by sulforhodamine B assay relative to control; format: functional; details: read-out: Activity
[6] = test system: MDA-MB-435; experiment: Cytotoxicity against human MDA-MB-435 cells assessed as cell growth at 80 uM by sulforhodamine B assay relative to control; format: functional; details: read-out: Activity
[7] = test system: MDA-MB-231; experiment: Cytotoxicity against human MDA-MB-231 cells by sulforhodamine B assay; format: functional
Summary of the method: (§1)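 NCI Developmental Therapeutics Program 60-cell-line human tumor panel screen, run at NCI. A single-concentration pre-screen was followed by a five-concentration dose-response in 10-fold steps. GI50 is the concentration that reduces growth of treated cells to half that of untreated control cells. TGI is the concentration that completely halts growth.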

[8] = test system: PC-3; experiment: Cytotoxicity against human PC3 cells assessed as cell growth at 8 nM by sulforhodamine B assay relative to control; format: functional; details: read-out: Activity
[9] = test system: EKVX; experiment: Cytotoxicity against human EKVX cells by sulforhodamine B assay; format: functional
Summary of the method: (§2)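 Run by the NCI Developmental Therapeutics Program on its 60-line human tumour cell panel using the standard procedure. Compounds went through a single-concentration prescreen first, and those active by NCI criteria went on to a five-concentration growth-inhibition test. GI50 is the concentration that cuts growth of treated cells to half that of untreated control cells.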

[10] = test system: SR; experiment: Cytotoxicity against human SR cells by sulforhodamine B assay; format: functional; summary of the method: as §1
[11] = test system: SNB-19; experiment: Cytotoxicity against human SNB19 cells assessed as cell growth at 800 nM by sulforhodamine B assay relative to control; format: functional; details: read-out: Activity
[12] = test system: UACC-257; experiment: Cytotoxicity against human UACC257 cells assessed as cell growth at 80 uM by sulforhodamine B assay relative to control; format: functional; details: read-out: Activity
[13] = test system: SK-MEL-5; experiment: Cytotoxicity against human SK-MEL-5 cells assessed as cell growth at 8 nM by sulforhodamine B assay relative to control; format: functional; details: read-out: Activity
[14] = test system: NCI/ADR-RES; experiment: Cytotoxicity against human NCI/ADR-RES cells assessed as cell growth at 8 uM by sulforhodamine B assay relative to control; format: functional; details: read-out: Activity
[15] = test system: NCI-H23; experiment: Cytotoxicity against human NCI-H23 cells by sulforhodamine B assay; format: functional; summary of the method: as §1
[16] = test system: OVCAR-5; experiment: Cytotoxicity against human OVCAR5 cells by sulforhodamine B assay; format: functional; summary of the method: as §1
[17] = test system: EKVX; experiment: Cytotoxicity against human EKVX cells assessed as cell growth at 80 uM by sulforhodamine B assay relative to control; format: functional; details: read-out: Activity
[18] = test system: DU-145; experiment: Cytotoxicity against human DU145 cells assessed as cell growth at 8 nM by sulforhodamine B assay relative to control; format: functional; details: read-out: Activity
Summary of the method: (§3)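 Run at NCI in the DTP 60-cell-line human tumor panel by standard procedure. Compounds were first screened at a single concentration, then tested at five tenfold-spaced concentrations. GI50 is the concentration reducing treated-cell growth to half that of untreated controls; TGI is the concentration completely halting growth.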

[19] = test system: SK-MEL-2; experiment: Cytotoxicity against human SK-MEL-2 cells assessed as cell growth at 8 uM by sulforhodamine B assay relative to control; format: functional; details: read-out: Activity
[20] = test system: T47D; experiment: Cytotoxicity against human T47D cells by sulforhodamine B assay; format: functional; summary of the method: as §1
[21] = test system: OVCAR-3; experiment: Cytotoxicity against human OVCAR3 cells assessed as cell growth at 80 nM by sulforhodamine B assay relative to control; format: functional; details: read-out: Activity
[22] = test system: DU-145; experiment: Cytotoxicity against human DU145 cells assessed as cell growth at 80 uM by sulforhodamine B assay relative to control; format: functional; details: read-out: Activity
[23] = test system: RXF 393; experiment: Cytotoxicity against human RXF393 cells assessed as cell growth at 8 nM by sulforhodamine B assay relative to control; format: functional; details: read-out: Activity
[24] = test system: DU-145; experiment: Cytotoxicity against human DU145 cells by sulforhodamine B assay; format: functional; summary of the method: as §2
[25] = test system: NCI-H522; experiment: Cytotoxicity against human NCI-H522 cells assessed as cell growth at 8 uM by sulforhodamine B assay relative to control; format: functional; details: read-out: Activity
[26] = test system: 786-0; experiment: Cytotoxicity against human 786-0 cells by sulforhodamine B assay; format: functional; summary of the method: as §3
[27] = test system: COLO 205; experiment: Cytotoxicity against human COLO205 cells assessed as cell growth at 8 nM by sulforhodamine B assay relative to control; format: functional; details: read-out: Activity; summary of the method: as §3
[28] = test system: T47D; experiment: Cytotoxicity against human T47D cells assessed as cell growth at 80 uM by sulforhodamine B assay relative to control; format: functional; details: read-out: Activity
[29] = test system: SK-MEL-2; experiment: Cytotoxicity against human SK-MEL-2 cells assessed as cell growth at 800 nM by sulforhodamine B assay relative to control; format: functional; details: read-out: Activity
[30] = test system: SF-295; experiment: Cytotoxicity against human SF295 cells assessed as cell growth at 800 nM by sulforhodamine B assay relative to control; format: functional; details: read-out: Activity
[31] = test system: RPMI-8226; experiment: Cytotoxicity against human RPMI8226 cells assessed as cell growth at 80 uM by sulforhodamine B assay relative to control; format: functional; details: read-out: Activity
[32] = test system: HOP-62; experiment: Cytotoxicity against human HOP62 cells assessed as cell growth at 80 nM by sulforhodamine B assay relative to control; format: functional; details: read-out: Activity
[33] = test system: SF-295; experiment: Cytotoxicity against human SF295 cells by sulforhodamine B assay; format: functional; summary of the method: as §1
[34] = test system: SW-620; experiment: Cytotoxicity against human SW620 cells assessed as cell growth at 800 nM by sulforhodamine B assay relative to control; format: functional; details: read-out: Activity
[35] = test system: U-251; experiment: Cytotoxicity against human U251 cells assessed as cell growth at 80 uM by sulforhodamine B assay relative to control; format: functional; details: read-out: Activity
[36] = test system: SF-268; experiment: Cytotoxicity against human SF268 cells assessed as cell growth at 80 nM by sulforhodamine B assay relative to control; format: functional; details: read-out: Activity
[37] = test system: HCT-15; experiment: Cytotoxicity against human HCT15 cells by sulforhodamine B assay; format: functional; summary of the method: as §2
[38] = test system: Aspergillus fumigatus; experiment: Antimicrobial activity against Aspergillus fumigatus ATCC 90906 by CLSI method; format: functional, organism-based

## C/C=C1\NC(=O)[C@H](Cc2ccccc2)NC(=O)[C@@H](C(C)C)NC(=O)[C@@H]([C@@H](C)CC)NC(=O)[C@H](NC(=O)[C@H](NC(=O)[C@H](CCCNCc2ccc(F)c(C)c2)NC(=O)[C@H]2CCCN2C(=O)[C@H](NC(=O)[C@@H](NC(=O)[C@@H](NC(=O)[C@H](NC(=O)CCCC(C)C)C(C)C)[C@@H](C)O)C(C)C)C(C)C)[C@@H](C)CC)[C@@H](C)OC(=O)[C@H](C(C)C)NC1=O
[1]
  growth at 0.8 µM: -52%
[2]
  growth at 8 µM: -95%
[3]
  growth at 80 µM: -90%
[4]
  growth at 0.8 µM: 87%
[5]
  growth at 8 µM: -100%
[6]
  growth at 80 µM: -36%
[7]
  GI50: 1450 nM
  LC50: 6920 nM
[7]; read-out: pTGI (converted)
  TGI: 3160 nM
[8]
  growth at 0.008 µM: 109%
[9]
  GI50: 759 nM
[9]; read-out: pLC50 (the source's name) (converted)
  CC50: 4370 nM
[9]; read-out: pTGI (converted)
  TGI: 1820 nM
[10]
  GI50: 1580 nM
  LC50: > 75900 nM
[10]; read-out: pTGI (converted)
  TGI: 3470 nM
[11]
  growth at 0.8 µM: 90%
[12]
  growth at 80 µM: -70%
[13]
  growth at 0.008 µM: 99%
[14]
  growth at 8 µM: -76%
[15]
  GI50: 1410 nM
  LC50: 5250 nM
[15]; read-out: pTGI (converted)
  TGI: 2750 nM
[16]
  GI50: 813 nM
  LC50: 3800 nM
[16]; read-out: pTGI (converted)
  TGI: 1740 nM
[17]
  growth at 80 µM: -59%
[18]
  growth at 0.008 µM: 99%
[19]
  growth at 8 µM: -80%
[20]; read-out: GI50
  GI50: 144 nM
[20]; read-out: TGI
  TGI: 327 nM
[20]; read-out: pGI50 (converted)
  GI50: 145 nM
[20]; read-out: pTGI (converted)
  TGI: 331 nM
[21]
  growth at 0.08 µM: 88%
[22]
  growth at 80 µM: -91%
[23]
  growth at 0.008 µM: 103%
[24]
  LC50: 468 nM
[24]; read-out: GI50
  GI50: 123 nM
[24]; read-out: TGI
  TGI: 240 nM
[24]; read-out: pGI50 (converted)
  GI50: 123 nM
[24]; read-out: pTGI (converted)
  TGI: 240 nM
[25]
  growth at 8 µM: 3%
[26]
  GI50: 1290 nM
  LC50: 4170 nM
[26]; read-out: pTGI (converted)
  TGI: 2340 nM
[27]
  growth at 0.008 µM: 99%
[28]
  growth at 80 µM: -13%
[29]
  growth at 0.8 µM: 100%
[30]
  growth at 0.8 µM: 89%
[31]
  growth at 80 µM: -21%
[32]
  growth at 0.08 µM: 102%
[33]
  GI50: 1260 nM
[33]; read-out: pTGI (converted)
  TGI: 2400 nM
[34]
  growth at 0.8 µM: 40%
[35]
  growth at 80 µM: -89%
[36]
  growth at 0.08 µM: 99%
[37]
  LC50: 1380 nM
[37]; read-out: GI50
  GI50: 181 nM
[37]; read-out: TGI
  TGI: 419 nM
[37]; read-out: pGI50 (converted)
  GI50: 182 nM
[37]; read-out: pTGI (converted)
  TGI: 417 nM
[38]
  IC50: 3090 nM
  MFC: 10 µM (≈ 16 µg/mL)
  MIC: 10 µM (≈ 16 µg/mL)
